Source: article PMC5074691 (Cell reports, 2016)

B1: His-ATPase-CW: MORC3 construct harboring linked ATPase and CW domains (aa 1-455), His-tagged (protein)
chain: MAAQPPRGIRLSALCPKFLHTNSTSHTWPFSAVAELIDNAYDPDVNAKQIWIDKTVINDHICLTFTDNGNGMTSDKLHKMLSFGFSDKVTMNGHVPVGLYGNGFKSGSMRLGKDAIVFTKNGESMSVGLLSQTYLEVIKAEHVVVPIVAFNKHRQMINLAESKASLAAILEHSLFSTEQKLLAELDAIIGKKGTRIIIWNLRSYKNATEFDFEKDKYDIRIPEDLDEITGKKGYKKQERMDQIAPESDYSLRAYCSILYLKPRMQIILRGQKVKTQLVSKSLAYIERDVYRPKFLSKTVRITFGFNCRNKDHYGIMMYHRNRLIKAYEKVGCQLRANNMGVGVVGIIECNFLKPTHNKQDFDYTNEYRLTITALGEKLNDYWNEMKVKKNTEYPLNLPVEDIQKRPDQTWVQCDACLKWRKLPDGMDQLPEKWYCSNNPDPQFRNCEVPEEPEDE
modifications: left off: His tag, end not stated, kept
B2: His-ATPase: His-tagged isolated ATPase domain of MORC3 (aa 1-392) (protein)
chain: MAAQPPRGIRLSALCPKFLHTNSTSHTWPFSAVAELIDNAYDPDVNAKQIWIDKTVINDHICLTFTDNGNGMTSDKLHKMLSFGFSDKVTMNGHVPVGLYGNGFKSGSMRLGKDAIVFTKNGESMSVGLLSQTYLEVIKAEHVVVPIVAFNKHRQMINLAESKASLAAILEHSLFSTEQKLLAELDAIIGKKGTRIIIWNLRSYKNATEFDFEKDKYDIRIPEDLDEITGKKGYKKQERMDQIAPESDYSLRAYCSILYLKPRMQIILRGQKVKTQLVSKSLAYIERDVYRPKFLSKTVRITFGFNCRNKDHYGIMMYHRNRLIKAYEKVGCQLRANNMGVGVVGIIECNFLKPTHNKQDFDYTNEYRLTITALGEKLNDYWNEMKVKKNTE
modifications: left off: His tag, end not stated, kept

Experiments:
MORC3 His-ATPase-CW = assay: ATPase assay; format: biochemical, human; settings: with DNA
Outline: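 Human MORC3 His-ATPase-CW (aa 1–455), expressed in E. coli Rosetta2(DE3) pLysS, Ni-NTA purified in HEPES buffers, used at 1.5–3.0 μM. Run 20 min at 22 °C or 30 min at 30 °C, read at A360. SD from ≥3 experiments (two at 30 °C).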

Widom 601 DNA = assay: EMSA with Widom 601 DNA; format: binding; settings: 1 to 20 molar excess protein; 601 DNA (3 pM); 20 mM Tris-HCl pH 7.5, 150 mM NaCl, 2 mM DTT; 1 h, room temperature
Outline: (§1)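 MORC3 His-ATPase (aa 1–392, E. coli-expressed, Ni-NTA purified) is titrated onto the nucleic acid substrate; for 601 DNA, His-ATPase-CW (aa 1–455) is also tested. Mixtures run on 5% polyacrylamide gels in 0.2x TB at 150 V for 1 h on ice, then are stained with ethidium bromide and imaged.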

MORC3-CW E453A = assay: 1H,15N TROSY/HSQC NMR titration and competition on MORC3-CW E453A; format: binding, human
[1] = tested on: reconstituted nucleosome core particles (NCPs); assay: EMSA with nucleosome core particles; format: binding; settings: 1 to 20 molar excess protein; NCPs (3 pM); 20 mM Tris-HCl pH 7.5, 150 mM NaCl, 2 mM DTT; 1 h, room temperature
Outline: as §1

Row | Molecule | effect of linked CW on rate of hydrolysis in the presence of DNA (MORC3 His-ATPase-CW) | DNA binding by EMSA (Widom 601 DNA) | chemical shift perturbation / complex formation in TROSY (MORC3-CW E453A; 10 mM HEPES pH 7.4, 100 mM NaCl, 1 mM TCEP, 7% D2O, 298K) | displacement of H3K4me0 from CW E453A:H3K4me0 complex (MORC3-CW E453A; His-ATPase titrated into CW E453A:H3K4me0 (1:4), 10 mM HEPES pH 7.4) | NCP binding by EMSA [1]
1 | B1 | considerably decreased the rate of hydrolysis in the presence of DNA | impaired |  |  | 
2 | B2 |  | resulted in a shift of the DNA and/or NCP bands | Substantial chemical shift perturbations | could not efficiently displace H3K4me0 | resulted in a shift of the DNA and/or NCP bands
